Sampled rows, rich in hits. Any-hit rate of the full collection: about 5.4%.
aSyn UTR inh = 5' untranslated region of α-synuclein, MLPCN primary screen. inhibition, % (tested at 7.5 µM). alpha-synuclein 5'UTR reporter, inhibitor activity. AID 1813. hit rate 0.82% among 300,000; in the data active means inhibition above about 60%;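 further: H4 neuroglioblastoma cells stably carrying SNCA 5'UTR luciferase fusion; 0% = DMSO wells and 100% = positive control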
CSC inhib = cancer stem cell inhibition; AID 2717; cancer stem cell-like cells viability, luminescence; hit rate 1.1% among 300,000; inhibition, % at 7.5 µM; in the data active means inhibition above about 75%; tested in HMLE shEcad cells
SKKanGAS inh = SKKanGAS growth inhibition. hit rate 1.3% among 300,000. inhibition, % at 7.5 µM. S. pyogenes SKKanGAS, kanamycin growth, BacTiter-Glo, 6 h;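 active means mean replicate score, as percent of positive control median, at least 50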;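 further: strain carries kanamycin resistance gene driven by streptokinase promoter and grows in 40 µg/ml kanamycin; loss of luminescence reflects streptokinase promoter inhibition or plain growth inhibition; 0% = median of DMSO wells and 100% = positive control at its reference dose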
Mdm2-MdmX inh = human Mdm2/MdmX binding inhibition | O15151+Q00987 | SaOS-2 split-luciferase Mdm2/MdmX complementation, luminescence | inhibition, % at 8 µM | hit rate 3% among 330,000;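 active means inhibition of at least 50% at 8 µM in the primary screen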
Target sequence (O15151 whole entry, looked up): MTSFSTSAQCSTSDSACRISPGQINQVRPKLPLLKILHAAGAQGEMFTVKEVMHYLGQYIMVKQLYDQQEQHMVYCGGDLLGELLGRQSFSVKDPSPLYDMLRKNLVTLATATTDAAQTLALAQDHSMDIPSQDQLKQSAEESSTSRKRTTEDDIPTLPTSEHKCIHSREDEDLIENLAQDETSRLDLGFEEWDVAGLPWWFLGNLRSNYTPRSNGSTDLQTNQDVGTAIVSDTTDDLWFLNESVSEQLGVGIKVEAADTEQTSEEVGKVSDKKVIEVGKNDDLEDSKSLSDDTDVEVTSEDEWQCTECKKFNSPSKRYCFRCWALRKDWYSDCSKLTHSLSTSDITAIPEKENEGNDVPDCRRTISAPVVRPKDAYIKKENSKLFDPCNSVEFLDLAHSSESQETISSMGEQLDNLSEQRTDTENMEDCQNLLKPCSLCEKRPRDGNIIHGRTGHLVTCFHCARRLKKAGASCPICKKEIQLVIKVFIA
Target sequence (Q00987 whole entry, looked up): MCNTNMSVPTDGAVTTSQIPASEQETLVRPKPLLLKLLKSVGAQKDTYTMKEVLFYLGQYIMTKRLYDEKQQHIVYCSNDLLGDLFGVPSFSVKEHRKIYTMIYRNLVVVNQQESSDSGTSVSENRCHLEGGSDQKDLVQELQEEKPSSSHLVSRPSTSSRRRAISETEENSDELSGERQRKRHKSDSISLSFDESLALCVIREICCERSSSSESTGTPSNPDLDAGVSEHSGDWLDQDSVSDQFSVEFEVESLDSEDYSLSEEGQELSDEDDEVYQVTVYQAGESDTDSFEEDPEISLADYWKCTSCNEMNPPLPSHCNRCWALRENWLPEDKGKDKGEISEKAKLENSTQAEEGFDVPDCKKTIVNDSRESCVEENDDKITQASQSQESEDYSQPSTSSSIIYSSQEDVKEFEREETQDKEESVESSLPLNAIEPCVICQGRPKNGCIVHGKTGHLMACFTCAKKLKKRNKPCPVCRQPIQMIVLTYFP
T cruzi inh = blocks replication of Trypanosoma cruzi | T. cruzi beta-gal in NIH3T3, luminescence, 90 h | inhibition, % (no concentration beside the values) | hit rate 1.4% among 300,000 | AID 1885;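 active means mean inhibition across valid replicates above about 55%, limit read from the data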;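 further: signal also drops with host cell toxicity which is not excluded here; 0% = plate median of DMSO wells and 100% = zero luminescence signal; higher percent means less beta-gal luminescence so fewer parasites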
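Test system: β-gal T. cruzi (Tulahuen C4) inside NIH/3T3 cells / Quantity: 5,000 cells/well / Measured by: luminescence from GalScreen with 0.05% NP40, read after 60 min / Medium: DMEM plus 2% FBS / Measure: parasite load inhibition, % / Reagent: Tulahuen C4 trypomastigotes, 5000/well / Schedule: co-culture of at least 90 h after 3 h attachment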
* marks the source's active call; other numbers are inactive results; ? = inconclusive; nt = no result shown; ! = a repeat was not active.

SMILES	aSyn UTR inh	CSC inhib	SKKanGAS inh	Mdm2-MdmX inh	T cruzi inh
Cc1nnc(-c2cccc(Br)c2)c2cn(-c3ccc(Br)cc3)nc12	16	-4	56*	20	54
CC[C@H]1OC(=O)C[C@@H](O)[C@H](C)[C@@H](O[C@@H]2O[C@H](C)C[C@H](N(C)C)[C@H]2O)[C@@H](CC=O)C[C@@H](C)C(=O)C=C[C@]2(C)O[C@H]2[C@@H]1C	-147	29	111*	nt	13
Nc1cc2c3c(cccc3c1)C(=O)N(CCN1CCCC1)C2=O	54	36	-1	nt	78*
Cc1sc2ncnc(N3CCC(C(=O)Nc4ccc(OC(F)F)c(Cl)c4)CC3)c2c1C	nt	64	nt	27	nt
Cc1ccc(NC(=O)CN(c2ccc(Cl)cc2)S(=O)(=O)c2cc([N+](=O)[O-])ccc2Cl)c(C)c1	-11	45	33	36	59*
c1ccc(C(NCCNC(c2ccccc2)c2ccccc2)c2ccccc2)cc1	7	30	105*	35	24
C=CCNC(=S)Nc1sc2c(c1C(=O)OCC)CCN(C(=O)OCC)C2	8	0	14	5	-9
COc1cc(/C=C2\S/C(=N/S(=O)(=O)c3ccccc3)NC2=O)c([N+](=O)[O-])cc1OC	-18	11	68*	-1	-23
O=C(CCCCCN1C(=O)[C@@H]2Cc3ccccc3CN2C1=O)Nc1cccc(F)c1	-10	-9	-7	6	-8
C=CC[C@H](CC(=O)OC(C)(C)C)C(=O)OC[C@@H]1CCCN1C(=O)[C@@H](CC=C)CC(=O)NCCO	nt	-17	nt	16	nt
CC(/C=C1\SC(=S)N(c2ccc(C(=O)O)cc2)C1=O)=C\c1ccccc1	-11	76*	116*	1	8
CC(=O)Cn1cnc2c(cnn2-c2ccc(C)c(C)c2)c1=O	-106	2	1	-48	-16
Fc1ccc(C(CCNCc2ccccn2)c2ccc(Cl)cc2)cc1 (centres undefined)	-4	nt	64*	9	-7
Oc1c(Cl)cc(Cl)c2cccnc12	13	nt	87*	nt	43
CC(C)Cn1c(/C=N/Nc2nc3ccccc3[nH]2)nc2ccccc21	-337	nt	97*	nt	46
Cc1cc(C(=O)N2CCCC(N3CCN(c4ccccc4C)CC3)C2)n(C)n1 (centres undefined)	5	2	-7	8	59*
CN(C)CCCN(C(=O)c1ccc(S(=O)(=O)N2CCc3ccccc32)cc1)c1nc2ccc(Cl)cc2s1	?	5	9	15	34
CCOc1ccc(N=C2NC(=O)S/C2=C\c2ccc(Cl)cc2)cc1	-10	1	4	45	-25
CCOC(=O)c1c(NC(=O)/C=C/C(=O)O)sc(C)c1-c1ccc(Cl)cc1	-21	75*	2	13	23
Oc1ccc(CN2CCCCC2)c2cccnc12	?	23	-7	50	68*
O=C(O)CCSc1nnc(-c2ccc3c(c2)OCO3)o1	67*	2	-6	15	-11
COc1cccc(/C=N/NC(=O)c2nnn(-c3nonc3N)c2C(C)C)c1OCc1ccc(F)cc1	11	-9	60*	42	21
CC1(C)C[C@H]2C3=CCC4[C@@]5(C)CC[C@H](O)[C@](C)(CO)C5CC[C@@]4(C)[C@]3(C)C[C@H]3O[C@@H]1[C@H](O)[C@]32CO (some centres undefined)	nt	-21	nt	10	nt
Cc1nnc(C)n1/N=C/c1ccccc1	1	-8	10	-14	-17
O=C(O)CN1C(=O)/C(=C\c2cc([N+](=O)[O-])ccc2OCc2ccccc2Cl)SC1=S	-4	2	55*	-17	3
SMILES	aSyn UTR inh	CSC inhib	SKKanGAS inh	Mdm2-MdmX inh	T cruzi inh
Cc1csc(N/N=C/c2ccccn2)n1	69*	83*	-1	-86	5
O=c1ccc(C(F)(F)F)cn1Cc1cc(=O)n2ccsc2n1	-27	0	0	-24	-8
Cc1ccc(N2CCN(CC(O)COc3ccccc3)CC2)cc1 (centres undefined)	10	-5	-3	-13	5
FC(F)(F)COc1nc(N/N=C/c2cccnc2)nc(N2CCCCC2c2ccccn2)n1 (centres undefined)	-27	5	-3	11	59*
COc1cc2ccccc2cc1C(=O)NC(=S)Nc1ccc(C(=O)O)cc1	-57	0	54*	34	-11
Cc1c(NCc2cc(Cl)cc(Cl)c2O)c(=O)n(-c2ccccc2)n1C	-42	23	85*	16	-6
Cc1[nH]c2ccc(F)cc2c1CCN(Cc1cccnc1)C(=S)Nc1ccccc1	0	-2	-10	37	60*
O=S(=O)(NCCN1CCOCC1)c1cc(Cl)ccc1Cl	7	-3	-8	7	0
CSc1ccc(/C=C/C(=O)c2c(O)cc(C)oc2=O)cc1	-117	-8	21	16	11
CN(C)CCN(C(=O)c1cc(Cl)sc1Cl)c1nc2ccc(F)cc2s1	-94	-14	-15	-21	56*
Cc1ccc(-n2cc(CN(C)Cc3ncc[nH]3)c(-c3cccc(C)c3)n2)cc1	16	7	-3	9	58*
CCOC(=O)C1CCCN(C(=O)c2cccc(N3C(=O)c4ccccc4C3=O)c2)C1 (centres undefined)	nt	nt	nt	22	nt
CCCCCCSc1cc(-c2nc3ccc(C)cn3c2NCCCC)ccc1OC	nt	97*	nt	43	nt
COc1cccc(NC(=O)COC(=O)CCC(=O)c2cccs2)c1	nt	nt	nt	-20	nt
CC(=Nc1ccccc1)c1sc2ccccc2c1O	-383	11	-10	-285	26
COc1ccc2sc(-c3ccc(SC)cc3)c(/C=C/c3ccc(OC)c(OC)c3)c2c1	nt	-5	nt	3	nt
CCOC(=O)C1=C(N)Oc2cc(O)ccc2C1c1ccc(F)cc1F (centres undefined)	1	-7	0	12	16
Cc1ccc(C(=O)COC(=O)C2CC(=O)N(c3nc(-c4ccccc4)cs3)C2)cc1 (centres undefined)	-17	-6	11	20	-5
Oc1ccc(/C=N/Nc2ncc(Br)cn2)c(O)c1	0	91*	-7	-7	-8
Cc1cc(Nc2cccc([N+](=O)[O-])c2)c2cccc(C)c2n1	13	-7	-12	2	43
CCOc1cc(C(=O)OCC(=O)Nc2cccc(S(=O)(=O)NC3=NCCCCC3)c2)cc(OCC)c1OCC	nt	-19	nt	11	nt
O=C(NC(=O)c1ccccc1)Nc1ccccc1	72*	0	6	-73	-9
CCc1ccc(-c2cc(C)no2)cc1S(=O)(=O)NCCc1ccc(OC)c(OC)c1	-6	21	5	-29	2
CC(=O)NCCNC(=O)CCNC(=O)c1ccc(Cl)cc1	7	-1	6	-5	-7
COc1cccc(C(=O)Nc2nnc(-c3ccc(Cl)cc3)o2)c1	2	62	88*	38	-6
O=C(NCc1ccc2c(c1)OCO2)c1nc(Cn2cc(Br)cn2)no1	8	-3	-39	4	-6
CN(C(=S)NC(=O)C1CC1)c1ccc(O)cc1	nt	-5	nt	-8	nt
Cc1cc(NC(=O)c2cnccn2)no1	-2	nt	?	nt	-13
NNc1nc(-c2ccccc2Cl)nc2sc3c(c12)CCCC3	-200	76*	5	-73	51

Assay outcomes from PubChem BioAssay.
